ChEMBL document CHEMBL3045051 (Med Chem Res, 2011)
Calls of active or inactive are those of the source. The calls are words filed in the database; no cut-off is given here.

Legend:
Human alphaherpesvirus 2 = assay: Antiviral activity against Human herpesvirus 2 strain G infected human HEL cells assessed as inhibition of virus-induced cytopathicity; format: functional, organism-based
In short: (§1)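 Confluent monolayers (feline kidney Crandell, Vero, HEL or HeLa, as named for each virus) were infected with 100 CCID50 of virus and allowed to adsorb for 1 h. Unbound virus was then removed, and cultures were incubated with test compound in serial dilutions (200, 40, 8 … µM). Cytopathicity was scored once untreated infected controls reached complete cytopathic effect.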

Human respirovirus 3 = assay: Antiviral activity against Human parainfluenza virus 3 infected Vero cells assessed as inhibition of virus-induced cytopathicity; format: functional, organism-based; in short: as §1
[1] = Antioxidant activity assessed as inhibition of AAPH-induced lipid peroxidation at 1 X 10^-4 M; format: functional
[2] = target: T1, Seed linoleate 13S-lipoxygenase-1 (Glycine max, UniProt P08170); assay: Inhibition of Glycine max (soybean) lipoxygenase using sodium linoleate as substrate
T1 sequence (P08170 whole entry): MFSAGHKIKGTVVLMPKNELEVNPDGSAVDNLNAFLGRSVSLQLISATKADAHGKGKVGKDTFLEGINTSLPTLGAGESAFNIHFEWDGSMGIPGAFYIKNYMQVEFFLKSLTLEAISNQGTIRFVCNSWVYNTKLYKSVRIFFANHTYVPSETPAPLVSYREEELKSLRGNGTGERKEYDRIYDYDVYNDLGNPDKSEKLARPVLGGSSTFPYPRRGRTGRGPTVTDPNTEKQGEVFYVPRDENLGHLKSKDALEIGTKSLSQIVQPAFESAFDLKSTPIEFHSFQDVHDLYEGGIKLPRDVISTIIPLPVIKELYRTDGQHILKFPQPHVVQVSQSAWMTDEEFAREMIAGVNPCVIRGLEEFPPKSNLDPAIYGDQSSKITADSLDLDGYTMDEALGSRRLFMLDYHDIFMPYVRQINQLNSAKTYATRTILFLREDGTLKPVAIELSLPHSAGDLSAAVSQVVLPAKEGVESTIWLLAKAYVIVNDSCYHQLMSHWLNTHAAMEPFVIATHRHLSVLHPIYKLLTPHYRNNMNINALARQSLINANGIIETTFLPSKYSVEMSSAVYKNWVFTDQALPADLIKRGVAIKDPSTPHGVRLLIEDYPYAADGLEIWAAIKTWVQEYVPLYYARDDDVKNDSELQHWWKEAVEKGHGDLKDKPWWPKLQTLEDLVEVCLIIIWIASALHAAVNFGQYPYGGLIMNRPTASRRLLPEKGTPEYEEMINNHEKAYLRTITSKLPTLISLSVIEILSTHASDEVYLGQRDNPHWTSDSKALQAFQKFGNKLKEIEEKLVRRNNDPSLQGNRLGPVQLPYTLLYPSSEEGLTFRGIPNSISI

[3] = system: Vesicular stomatitis virus; assay: Antiviral activity against Vesicular stomatitis virus infected Hela cells assessed as inhibition of virus-induced cytopathicity; format: functional, organism-based
[4] = system: Radical scavenging activity; assay: Antioxidant activity assessed as DPPH radical scavenging activity at 5 X 10^-5 M after 60 min; format: functional
In short: (§2)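 Test compound was mixed with DPPH (0.05 and 0.1 mM) in ethanol. Absorbance at 517 nm was read after 20 and 60 min and compared with the NDGA standard, with ethanol as control. Each experiment was run at least in triplicate, and the SD of absorbance was <10% of the mean.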

Coxsackievirus B4 [5] = assay: Antiviral activity against Human coxsackievirus B4 infected human HeLa cells assessed as inhibition of virus-induced cytopathicity; format: functional, organism-based; in short: as §1
[6] = system: Mammalian orthoreovirus 1; assay: Antiviral activity against Mammalian orthoreovirus 1 infected VERO cells assessed as inhibition of virus-induced cytopathicity; format: functional, organism-based; in short: as §1
[7] = target: T2, Seed linoleate 13S-lipoxygenase-1 (Glycine max) (UniProt P08170); assay: Inhibition of Glycine max (soybean) lipoxygenase using sodium linoleate as substrate at 1 X 10^-4
T2 sequence (whole entry): T1 sequence (P08170 whole entry)

Feline coronavirus = assay: Antiviral activity against Feline coronavirus infected feline kidney crandell cells assessed as inhibition of virus-induced cytopathicity; format: functional, organism-based; in short: as §1
Human alphaherpesvirus 1 = assay: Antiviral activity against […] 1 KOS infected in human HEL cells assessed as inhibition of virus-induced cytopathicity; format: functional, organism-based; in short: as §1
[8] = system: Respiratory syncytial virus; assay: Antiviral activity against Respiratory syncytial virus infected human HeLa cells assessed as inhibition of virus-induced cytopathicity; format: functional, organism-based; in short: as §1
Sindbis virus = assay: Antiviral activity against Sindbis virus infected Hela cells assessed as inhibition of virus-induced cytopathicity; format: functional, organism-based
Vaccinia virus = assay: Antiviral activity against Vaccinia virus infected human HEL cells assessed as inhibition of virus-induced cytopathicity; format: functional, organism-based; conditions: Orthopoxvirus vaccinia
[9] = system: Radical scavenging activity; assay: Antioxidant activity assessed as DPPH radical scavenging activity at 1 X 10^-4 M after 20 min; format: functional; in short: as §2
Coxsackievirus B4 [10] = assay: Antiviral activity against Human coxsackievirus B4 infected VERO cells assessed as inhibition of virus-induced cytopathicity; format: functional, organism-based; in short: as §1
[11] = Antioxidant activity assessed as inhibition of AAPH-induced lipid peroxidation at 1 X 10^-5 M; format: functional
[12] = system: Radical scavenging activity; assay: Antioxidant activity assessed as DPPH radical scavenging activity at 5 X 10^-5 M after 20 min; format: functional; in short: as §2
Punta Toro virus = assay: Antiviral activity against Punta Toro virus infected Hela cells assessed as inhibition of virus-induced cytopathicity; format: functional, organism-based
[13] = system: Vesicular stomatitis virus; assay: Antiviral activity against Vesicular stomatitis virus infected HEL cells assessed as inhibition of virus-induced cytopathicity; format: functional, organism-based
[14] = system: Radical scavenging activity; assay: Antioxidant activity assessed as DPPH radical scavenging activity at 1 X 10^-4 M after 60 min; format: functional; in short: as §2
Influenza A virus = assay: Antiviral activity against Unidentified Influenza A virus (H1N2) infected MDCK cells assessed as inhibition of virus-induced cytopathicity; format: functional, organism-based

For `CC(C(=O)NCc1ccccc1)c1cccc(C(OC(=O)NCc2ccccc2)c2ccccc2)c1` (configuration not stated), the Activity (Human alphaherpesvirus 2) was “inactive”, the Activity (Human respirovirus 3) was “inactive” and the inhibition [1] was 98.4%. The IC50 [2] was 32 µM, the EC50 [3] was 3 µM and the inhibition [4] was 5.3%. For the same compound, the Activity (Coxsackievirus B4 [5]) was “inactive”, the Activity [6] was “inactive” and the inhibition [7] was 83.8%. The Activity (Feline coronavirus) was “inactive”, the Activity (Human alphaherpesvirus 1) was “inactive” and the Activity [8] was “inactive”. The EC50 (Sindbis virus) was 11 µM, the Activity (Vaccinia virus) was “inactive” and the inhibition [9] was “inactive”. For the same compound, the Activity (Coxsackievirus B4 [10]) was “inactive”, the inhibition [11] was “inactive” and the inhibition [12] was 4.2%. The EC50 (Punta Toro virus) was 11 µM, the Activity [13] was “inactive” and the inhibition [14] was 2.4%. For the same compound, the Activity (Influenza A virus) was “inactive” and the Activity (Influenza A virus; H1N1) was “inactive”.
In the case of `CC(C(=O)n1nnc2ccccc21)c1cccc(C(OC(=O)n2nnc3ccccc32)c2ccccc2)c1` (configuration not stated), the Activity (Human alphaherpesvirus 2) is reported as “inactive”, the Activity (Human respirovirus 3) is reported as “inactive” and the inhibition [1] is reported as 98%. The IC50 [2] was 21 µM, the Activity [3] was “inactive” and the inhibition [4] was 3.7%. For the same compound, the Activity (Coxsackievirus B4 [5]) was “inactive”, the Activity [6] was “inactive” and the inhibition [7] was 95%. The Activity (Feline coronavirus) was “inactive”, the Activity (Human alphaherpesvirus 1) was “inactive” and the Activity [8] was “inactive”. For the same compound, the Activity (Sindbis virus) was “inactive”, the Activity (Vaccinia virus) was “inactive” and the inhibition [9] was 2.5%. For the same compound, the Activity (Coxsackievirus B4 [10]) was “inactive”, the inhibition [11] was 15% and the inhibition [12] was 2.9%. The Activity (Punta Toro virus) was “inactive”, the Activity [13] was “inactive” and the inhibition [14] was 5.4%. The Activity (Influenza A virus) was “inactive” and the Activity (Influenza A virus; H1N1) was “inactive”.
In the case of `CC(C(=O)NCC1CCCCC1)c1cccc(C(OC(=O)NCC2CCCCC2)c2ccccc2)c1` (configuration not stated), the Activity (Human alphaherpesvirus 2) is reported as “inactive”, the Activity (Human respirovirus 3) is reported as “inactive” and the inhibition [1] is reported as 99.5%. For the same compound, the IC50 [2] was 95 µM, the Activity [3] was “inactive” and the inhibition [4] was 3.1%. For the same compound, the Activity (Coxsackievirus B4 [5]) was “inactive”, the Activity [6] was “inactive” and the inhibition [7] was 56.6%. For the same compound, the Activity (Feline coronavirus) was “inactive”, the Activity (Human alphaherpesvirus 1) was “inactive” and the Activity [8] was “inactive”. For the same compound, the Activity (Sindbis virus) was “inactive”, the Activity (Vaccinia virus) was “inactive” and the inhibition [9] was 1.6%. For the same compound, the Activity (Coxsackievirus B4 [10]) was “inactive”, the inhibition [11] was 1.4% and the inhibition [12] was 1.7%. The Activity (Punta Toro virus) was “inactive”, the Activity [13] was “inactive” and the inhibition [14] was 5.2%. For the same compound, the Activity (Influenza A virus) was “inactive” and the Activity (Influenza A virus; H1N1) was “inactive”.
For `CC(C(=O)NC1CCCC1)c1cccc(C(OC(=O)NC2CCCC2)c2ccccc2)c1` (configuration not stated), the Activity (Human alphaherpesvirus 2) was “inactive”, the Activity (Human respirovirus 3) was “inactive” and the inhibition [1] was 95.2%. The IC50 [2] was 86 µM, the Activity [3] was “inactive” and the inhibition [4] was 2.8%. The Activity (Coxsackievirus B4 [5]) was “inactive”, the Activity [6] was “inactive” and the inhibition [7] was 69.6%. The Activity (Feline coronavirus) was “inactive”, the Activity (Human alphaherpesvirus 1) was “inactive” and the Activity [8] was “inactive”. The Activity (Sindbis virus) was “inactive”, the Activity (Vaccinia virus) was “inactive” and the inhibition [9] was “inactive”. The Activity (Coxsackievirus B4 [10]) was “inactive”, the inhibition [11] was “inactive” and the inhibition [12] was 3.2%. For the same compound, the Activity (Punta Toro virus) was “inactive”, the Activity [13] was “inactive” and the inhibition [14] was 2.3%. The Activity (Influenza A virus) was “inactive” and the Activity (Influenza A virus; H1N1) was “inactive”.
For `CC(C(=O)O)c1cccc(C(=O)c2ccccc2)c1` (configuration not stated) [KETOPROFEN], the Activity (Human alphaherpesvirus 2) was “inactive”, the Activity (Human respirovirus 3) was “inactive” and the IC50 [2] was 130 µM. The Activity [3] was “inactive”, the inhibition [4] was 3.1% and the Activity (Coxsackievirus B4 [5]) was “inactive”. For the same compound, the Activity [6] was “inactive”, the Activity (Feline coronavirus) was “inactive” and the Activity (Human alphaherpesvirus 1) was “inactive”. For the same compound, the Activity [8] was “inactive”, the Activity (Sindbis virus) was “inactive” and the Activity (Vaccinia virus) was “inactive”. For the same compound, the inhibition [9] was 8.1%, the Activity (Coxsackievirus B4 [10]) was “inactive” and the inhibition [12] was 6.4%. The Activity (Punta Toro virus) was “inactive”, the Activity [13] was “inactive” and the inhibition [14] was 7.2%. The Activity (Influenza A virus) was “inactive” and the Activity (Influenza A virus; H1N1) was “inactive”.
